This passage reports yeast fitness results from the RNAGym collection of RNA variant scans (doi:10.1126/science.aae0568).

Fewer inactive variants are shown than the library holds.

To fix the notation:
B1: tRNA (parent)
chain: GUUCCGUUGGCGUAAUGGUAACGCGUCUCCCUCCUAAGGAGAAGACUGCGGGUUCGAGUCCCGUACGGAACG

In the series the parent is B1. The experiment in a line: yeast fitness relative to wild type (ratio to wild type); higher = fitter; tRNA-Arg(CCU), competitive growth, 37 C, YPD. The gist of the method: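 Genotype frequency changes were the basis for Darwinian fitness relative to wild type. The frequencies came from 100-nucleotide paired-end sequencing of gene amplicons from the start population and each end population of pooled yeast strains with tRNA-Arg(CCU) gene variants at the native locus. Competition ran in YPD at 37°C for 24 hours in six replicates, genotypes needed ≥ 100 starting reads, and estimates < 0.5 were set to 0.5.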
For U8C A14G C49U C61U, the yeast fitness was no more than 0.5. Next, A42C G50U: 0.781; A21U C24U C61U C66U: no more than 0.5; U2G G48A G58C: 0.895. For the variant C5G C31A C55U A65C A70U, the yeast fitness is no more than 0.5.

Consider G10C G48A U54A, for which the yeast fitness is no more than 0.5. Regarding U7C A21U, the yeast fitness was 0.769. As to C4U C22U C31A U32C A43U, the yeast fitness was no more than 0.5. With G10A A21G C22U C55U, the yeast fitness is no more than 0.5. The same measure for C4A A15U U19A C27A C29U C33U A70U: no more than 0.5. The same measure for U7G U28G: 0.635. Next, G6C A14G A20C U64A G67A: 0.562; U28C A45U A70U: 0.773; U8C G38A: 0.885. Take C31A U32C: the yeast fitness came out at 0.766. As to C5A C22U G39A A69U, the yeast fitness was no more than 0.5. Next, G12C U13A A36U: 0.626. In the case of U13A G68A, the yeast fitness turned out to be 0.864. Next, G6A A37G G68A A69G: 0.545; G12A A14C C34U A37G: no more than 0.5. For the variant U13G U19G A57G C62U, the yeast fitness is no more than 0.5. Consider C34U U35A C49G, for which the yeast fitness is 0.57. The same measure for C5G A15C C46U U53G A57C: 0.588. Next, G41A A43G C60G A65G: 0.571; C30U C31A G41A: no more than 0.5; C11U C62G: 0.912. The same measure for C24U A42G A70C: 0.642; for C5G A15U C46U: 0.594.

Regarding U3C G10A U54C G56C G58A, the yeast fitness is 0.553. Turning to C5A G10C G17A A40U U54A, the yeast fitness was no more than 0.5. Next, C31G G51C C66U: 0.566; G17A U54C: 0.67; U2A C33G A42C: 0.509. The same measure for C5A C27G C31G U59C: no more than 0.5; for C61A A65G G68A: no more than 0.5; for C22U C31G U53A: no more than 0.5. For C11G A69G, the yeast fitness was 0.652. For the variant U32C C34A A37U C46U, the yeast fitness was no more than 0.5. The same measure for U2G A14U A20G C33G C61U A70C: no more than 0.5. Regarding A42G G50C A69C, the yeast fitness is no more than 0.5. As to C5G G17C G23C C33G A43C, the yeast fitness is no more than 0.5. Regarding C5A G48C C62U, the yeast fitness was 0.629. Next, A45U A65U: 0.959; G18C A21U C27U: no more than 0.5.

For the variant C27A A43C G44U, the yeast fitness stood at 0.514. The same measure for C5A G38A C62U: 0.639; for G18A U32A U53C: no more than 0.5. Next, U2A U16C C30A A69C: 0.544; G39A G51C: 0.562. Next, C31A C33G A42C G48A U54A C66A: no more than 0.5; U13C C22U G38C: no more than 0.5. With U3A A40C U47A G68C, the yeast fitness is no more than 0.5. Next, U7G A43U C61G: no more than 0.5; C5A A20G C30A A40U G41C C61G G63C: 0.565; C30A G51A G67U: no more than 0.5. On to A21C A57G A69G, for which the yeast fitness is no more than 0.5.

On to U19G G48A C49A, for which the yeast fitness was 0.574. On to C46U A57G, for which the yeast fitness is 0.994. As for C29A C30U C49U, the yeast fitness is no more than 0.5. The same measure for C30U G52A G68C: no more than 0.5.

With C27U C31U U53C A70U, the yeast fitness is no more than 0.5. Take U7A G23A C30U C33A G41C A42U: the yeast fitness is no more than 0.5. Next, A15U U16C A40U: no more than 0.5. Consider G10C A15U, for which the yeast fitness was 0.691. The same measure for U2A U7G C27U G39C C60A: no more than 0.5. The same measure for C27G C62A: 0.516.

In the case of U26G C31A, the yeast fitness came to 0.804. Take C11U A20U G44A C46A G52A C66U: the yeast fitness was no more than 0.5. Next, C27U C34U A45G U47C C60G: no more than 0.5; G12A C27U C30G A42G C55U A57C: no more than 0.5; C11G G25C G48C G51C C66A: no more than 0.5. With U3A U64C G68C, the yeast fitness came to 0.586. For the variant U7A C33A A45C C49U, the yeast fitness is no more than 0.5. The same measure for A21C G48A: 0.854; for A15G G39A C49U: 0.679. In the case of C22A U28G C31G A42U G58C, the yeast fitness was no more than 0.5. Next, U3C C4U A43U G58A: no more than 0.5. Next, U3G U8C G58A: 0.763; A20C C27U: 1.02; G17C G63A: 0.674.

As for U3C U19A G50C C62G C66U, the yeast fitness amounted to 0.575.

For the variant C49A A57G, the yeast fitness is 0.835. The same measure for U8G G12C C55A: no more than 0.5. For U7C U32C G58A A70C, the yeast fitness is no more than 0.5. Next, U16C C29A: 0.629; A15U C33G G52A A65G: no more than 0.5. For the variant A42G C66G, the yeast fitness was 0.808.

On to U2G U13C A21G U35A, for which the yeast fitness was no more than 0.5. Take U7C C29G G44C: the yeast fitness is 0.567. The same measure for G9C G17A U19C G23A A42G C49U C55U: no more than 0.5. In the case of A15U C27A C61U, the yeast fitness is no more than 0.5. Next, U26C C66G: 0.674. The same measure for A42G G48A C61G: no more than 0.5. In the case of U7C A14U C24G C30U A43G, the yeast fitness was no more than 0.5. The same measure for C22G G23C C27A U28C G67A A70G: no more than 0.5; for C24G C33U U35A C61G: no more than 0.5. Consider C4A C11A G39A G41C C46A G68A, for which the yeast fitness was no more than 0.5.

Turning to A20G G41A G67C, the yeast fitness was determined as 0.601. For the variant C34U C49A, the yeast fitness came out at 0.585.

For the variant G9A C31U A40C, the yeast fitness stood at 1.04. The same measure for C24U A45U A69U: 0.78. C4U C22G G50C: the yeast fitness amounted to 0.533.

For the variant C34A U53A G67A, the yeast fitness was no more than 0.5. Next, C22A G25A G68A: 0.676; C34A C46U U47A U59G: no more than 0.5. The same measure for C4U A14C C22A U54C C55G: no more than 0.5; for U2A C27A C60U U64C A69G: no more than 0.5; for C11G A65G: 0.696. For the variant A20G A36C G56C C61U, the yeast fitness was no more than 0.5. The same measure for C5G G25A C61U: 0.716; for C31A C55A G67A: no more than 0.5; for G10C C27G C61G: no more than 0.5. On to U2C U26C A36G, for which the yeast fitness is no more than 0.5. The same measure for G18C A45C A65U: no more than 0.5; for C5U C22U C33U C61G: no more than 0.5.

A20U U26A C61A A69C: the yeast fitness is no more than 0.5. As to G6A G25A U59C, the yeast fitness was no more than 0.5.

For the variant A15U A37G A65C, the yeast fitness was no more than 0.5. Next, A15G U54C C55G C61G A65U: no more than 0.5; U8A C22G A43U G52A U54C G56U U64C: no more than 0.5; A14G C24U A42C G50A: no more than 0.5.

Take C30U U32A U54A: the yeast fitness was determined as 0.536. As for U3G C30G G56A, the yeast fitness was no more than 0.5. For A21G G23A, the yeast fitness stood at 0.787.

Take C5G C31U A36C G38A U54A: the yeast fitness was no more than 0.5. Regarding C11A U32A C33U U47A, the yeast fitness is no more than 0.5. As for A37U G44A U54A C62G C66G A69G, the yeast fitness is no more than 0.5. Next, C5A C31U A40G C49U A70U: no more than 0.5.

Turning to C4G A20U A57U C62U, the yeast fitness was no more than 0.5. With A15C A21U C24U A57G G67U, the yeast fitness was determined as 0.542. G9C A14U G50C: the yeast fitness was 0.682.

Consider U8C C29U U35G, for which the yeast fitness is no more than 0.5. U19A G23C: the yeast fitness is 0.549.

As to U2C C11G A14C C61U U64A, the yeast fitness came to 0.623.

Turning to U64C C66A, the yeast fitness worked out at 0.832. As for C31G G44A, the yeast fitness came to 1.07. The same measure for U19A U47C C66U: 0.751; for G48A C60A: 0.695. Next, C24A C31A C55A: no more than 0.5. Regarding A37C A43G, the yeast fitness is 0.988.

Consider C5U C66U, for which the yeast fitness was found to be 0.877. Next, G6A A15C C29U: no more than 0.5; C4U G39C U54C: no more than 0.5. With C11U C30U A65U C66G, the yeast fitness was found to be 0.585.

As for C22G U26C, the yeast fitness was 0.971. The same measure for G25A U59C: 0.775.

As to U7G G25A, the yeast fitness came out at 0.799. Turning to C5U C55U G56C C62U, the yeast fitness was found to be 0.932. Consider C24U A45U C55U, for which the yeast fitness was determined as 0.569. The same measure for A43U C46A A65C A70U: no more than 0.5; for A14C A43U: 0.731; for C5U A37C U47C C61U: no more than 0.5.

As for U7G C34U, the yeast fitness was determined as 0.588.

For the variant U47A A70C, the yeast fitness came to 0.842.

On to C27A C31A C49U G58C C62U U64A, for which the yeast fitness was no more than 0.5. G10C C30A: the yeast fitness was 0.815. Regarding C5G C31U C49G C66U, the yeast fitness was no more than 0.5. Consider C31G G58C G67C, for which the yeast fitness is 0.533. Next, U8G C22G G25A G63C: no more than 0.5; C5U C22A C27G: 0.569; U7G A43U U64C: 0.546. The same measure for C27G C49U A65U: no more than 0.5; for G9A C30G U32C G41A A57U: no more than 0.5.

In the case of G25A C34G U54A A65U, the yeast fitness was no more than 0.5. The same measure for C5G A15G U28A A57C C66G: no more than 0.5; for A40G U47G: 0.595; for G6A A20C A70G: 0.718.
